From ChEMBL document CHEMBL1130270, “Design of [R-(Z)]-(+)-alpha-(methoxyimino)-1-azabicyclo[2.2.2]octane-3-acetonitri le (SB 202026), a functionally selective azabicyclic muscarinic M1 agonist incorporating the N-methoxy imidoyl nitrile group as a novel ester bioisostere” (J Med Chem, 1997) come the findings set out here.

A word on the logD: it is lipophilicity at a set pH, counting ionised and neutral species. A lower logD goes with a more hydrophilic compound. For orientation: IC50 means the concentration needed to halve the response being measured. The low end stands for greater potency, the high end for weaker potency. A word on the ED50: it is the dose that gives a 50% effect, or the effect in half of the subjects. A low value points to greater potency.

A short description of data set [1]: Partition coefficient is determined in octanol/buffer solution at pH 12. The class given is physicochemical.
The target in data set [2] is T1, Muscarinic acetylcholine receptor M1 (Homo sapiens, UniProt P11229).
T1 sequence (P11229 whole entry): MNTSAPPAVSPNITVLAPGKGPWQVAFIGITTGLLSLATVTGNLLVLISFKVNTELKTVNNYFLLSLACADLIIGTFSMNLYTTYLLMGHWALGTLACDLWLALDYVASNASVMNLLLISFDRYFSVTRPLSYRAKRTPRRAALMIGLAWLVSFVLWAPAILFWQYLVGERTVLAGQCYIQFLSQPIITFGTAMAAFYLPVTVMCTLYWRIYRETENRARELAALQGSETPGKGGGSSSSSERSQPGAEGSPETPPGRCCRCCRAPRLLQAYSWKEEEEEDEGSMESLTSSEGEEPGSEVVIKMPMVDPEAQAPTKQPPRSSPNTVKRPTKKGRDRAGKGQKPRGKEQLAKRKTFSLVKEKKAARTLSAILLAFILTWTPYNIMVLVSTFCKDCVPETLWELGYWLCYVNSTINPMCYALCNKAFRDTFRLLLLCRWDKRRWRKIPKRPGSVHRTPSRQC
The data set is described as follows: In vitro affinity against human Muscarinic acetylcholine receptor M1 using quinuclidynyl benzylate (QNB).

In data set [3] the target is Muscarinic acetylcholine receptor M3 (Homo sapiens, UniProt P20309). The data set is described as follows: In vitro affinity is evaluated, using quinuclidynyl benzylate (QNB)radioligand in human cloned Muscarinic acetylcholine receptor M3. The method in brief:
(§1)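 Membranes from CHO cells transfected with human m2, m3 or m4 receptors, prepared in 50 mM Tris (pH 7.4 at 37 °C). Displacement of 0.1 nM [3H]QNB; nonspecific binding defined with atropine sulfate. Incubated to equilibrium at 37 °C, ended by rapid vacuum filtration.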

The target of data set [4] is T2, Muscarinic acetylcholine receptor M2 (Homo sapiens, UniProt P08172).
T2 sequence (P08172 whole entry): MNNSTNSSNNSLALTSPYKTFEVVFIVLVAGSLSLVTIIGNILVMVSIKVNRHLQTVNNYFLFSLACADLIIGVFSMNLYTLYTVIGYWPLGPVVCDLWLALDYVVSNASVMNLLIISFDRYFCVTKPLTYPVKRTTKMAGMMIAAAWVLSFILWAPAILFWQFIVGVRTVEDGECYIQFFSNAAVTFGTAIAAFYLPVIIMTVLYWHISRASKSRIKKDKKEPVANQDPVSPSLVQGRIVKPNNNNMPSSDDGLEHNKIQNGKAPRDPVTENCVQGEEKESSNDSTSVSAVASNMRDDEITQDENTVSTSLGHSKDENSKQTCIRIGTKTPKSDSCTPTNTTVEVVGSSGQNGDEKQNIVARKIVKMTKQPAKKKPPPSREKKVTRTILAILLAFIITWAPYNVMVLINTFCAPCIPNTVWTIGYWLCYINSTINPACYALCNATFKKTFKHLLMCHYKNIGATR
The data set is described as follows: In vitro affinity is evaluated, using quinuclidinyl benzilate (QNB) as radioligand in human cloned Muscarinic acetylcholine receptor M2. The method in brief:
as §1

Data set [5] addresses T3, Muscarinic acetylcholine receptor M4 (Homo sapiens, UniProt P08173).
T3 sequence (P08173 whole entry): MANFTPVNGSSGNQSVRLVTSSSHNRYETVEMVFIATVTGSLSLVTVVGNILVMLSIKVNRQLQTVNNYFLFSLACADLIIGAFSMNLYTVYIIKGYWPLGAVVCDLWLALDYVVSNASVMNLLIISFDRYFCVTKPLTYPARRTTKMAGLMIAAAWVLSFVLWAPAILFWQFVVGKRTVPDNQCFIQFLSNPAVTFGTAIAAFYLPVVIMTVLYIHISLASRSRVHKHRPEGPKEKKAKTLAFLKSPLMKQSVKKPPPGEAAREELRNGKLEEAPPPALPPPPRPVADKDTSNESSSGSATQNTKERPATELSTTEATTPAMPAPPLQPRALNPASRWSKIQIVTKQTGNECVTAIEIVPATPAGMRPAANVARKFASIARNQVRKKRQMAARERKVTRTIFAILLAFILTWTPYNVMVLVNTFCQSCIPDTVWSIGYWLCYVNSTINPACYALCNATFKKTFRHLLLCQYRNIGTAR
The data set is described as follows: In vitro affinity is evaluated, using quinuclidynyl benzylate (QNB) radioligand in human cloned Muscarinic acetylcholine receptor M4. The method in brief: as §1

Data set [6] deals with Rattus norvegicus. The data set is described as follows: Dose producing 50% fall in heart rate in anesthetized rats. The class given is functional. The method in brief: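 Male Hooded Lister rats (300-380 g) under urethane anaesthesia, 37 °C. Increasing iv doses via femoral vein at 45 min intervals. BP recorded from carotid artery; HR derived from the BP signal. Peak effect within 1 min, expressed as % of predose. Value is the dose giving a transient 50% fall in mean BP or HR; 95% confidence limits.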

A short description of data set [7]: Ratio of 50% fall blood pressure to that of rhythmic slow wave activity in anesthetized rats. It is filed as functional. The method in brief:
(§2)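 Same anaesthetized-rat dosing as above. Ratio of iv dose giving a transient 50% fall in BP (or HR) to the iv dose giving an arecoline-equivalent (0.32 mg/kg) change in hippocampal theta power.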

Data set [8] in a line: Ratio of 50% fall in heart rate to that of […] slow wave activity in anesthetized rats. The class given is functional. The method in brief:
as §2

Muscarinic acetylcholine receptor M3, sequence (P20309 whole entry): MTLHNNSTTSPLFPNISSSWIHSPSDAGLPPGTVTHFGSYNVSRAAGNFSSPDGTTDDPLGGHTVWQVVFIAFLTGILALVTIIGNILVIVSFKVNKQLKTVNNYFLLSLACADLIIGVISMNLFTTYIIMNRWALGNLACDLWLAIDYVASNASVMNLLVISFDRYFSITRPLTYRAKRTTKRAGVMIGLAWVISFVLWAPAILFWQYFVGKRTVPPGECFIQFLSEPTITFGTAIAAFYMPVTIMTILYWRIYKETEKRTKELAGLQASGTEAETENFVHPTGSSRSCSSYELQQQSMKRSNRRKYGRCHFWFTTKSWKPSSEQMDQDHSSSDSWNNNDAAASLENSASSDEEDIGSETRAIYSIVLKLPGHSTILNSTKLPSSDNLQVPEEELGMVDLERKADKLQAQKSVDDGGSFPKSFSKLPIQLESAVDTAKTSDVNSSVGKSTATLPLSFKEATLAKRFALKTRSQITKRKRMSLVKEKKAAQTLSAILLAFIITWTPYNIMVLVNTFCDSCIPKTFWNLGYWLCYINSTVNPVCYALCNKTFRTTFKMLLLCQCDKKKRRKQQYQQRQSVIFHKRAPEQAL

Consider `CO/N=C(\C#N)C12CCCN(CC1)C2` (stereo not drawn), for which the logD in data set [1] turned out to be 1.49. The IC50 in data set [2] was 99 nM; in data set [3] it was 28 nM; in data set [4] it was 31 nM; in data set [5] it was 49 nM. Moreover, in data set [6], it took a dose of 0.01 mg/kg to reach the 50% effect level (ED50). The Ratio is listed as 4 in data set [7] and 2 in data set [8].
